This note sets out measurements from the array DNA melting data of Ke et al. (doi:10.1101/2024.01.08.574731).

Data set [1] is described as follows: folding enthalpy; higher = less favourable; fluorescence melt of hairpins on a sequencing array, two-state fit. The conditions noted are these: sodium 0.088 M. The gist of the method: (§1)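 In 50 mM Na-HEPES pH 8.0 containing 25 mM NaCl, hairpins from the library on a sequenced MiSeq flow cell were imaged for Cy3 fluorescence at 2.5 °C steps up to 60 °C, with Cy3 and quencher oligos annealed. After normalisation to pre-quench Cy3 and to control constructs, two-state fits with bootstrapping gave melting temperature and folding enthalpy. Four replicates were combined by inverse-variance weighting, and fitted temperatures were shifted up by 9.35 °C to match UV melts.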

A short description of data set [2]: melting temperature; fluorescence melt of hairpins on a sequencing array, two-state fit, raised by 9.35 °C to match UV melts. The conditions noted are these: sodium 0.088 M. The gist of the method:
as §1

On to GCGCAGCGAAAGCAGTGC ((.(.((....)).).)), for which the folding enthalpy in data set [1] is -12 kcal/mol. Besides, the Tm in data set [2] is 54.4 °C.

For the sequence GGGTTCGGAAACGGACCC ((((.((....)).)))), the folding enthalpy in data set [1] was -46.2 kcal/mol. Further, the Tm in data set [2] was found to be 59.6 °C.

For the sequence GGCCACGAAAGTGAGCC ((((((....))).))), in data set [1], the folding enthalpy is -27.1 kcal/mol. The Tm in data set [2] is 65.8 °C.

Take GAGTACGAAAGTACCTC ((((((....))).))): in data set [1], the folding enthalpy is -14.5 kcal/mol. Besides, the Tm in data set [2] amounted to 47 °C.

As for CGGGTCCGGAAACGGCCG (((..(((....)))))), the folding enthalpy in data set [1] was -14.3 kcal/mol. For the same sequence, the Tm in data set [2] was determined as 47.5 °C.

On to GATCTGGATTCAGATC ((((((....)))))), for which the folding enthalpy in data set [1] was -39.3 kcal/mol. The Tm in data set [2] was 48.6 °C.

As to GTCTACGAAAGTAATGAC ((((((....)))..))), the folding enthalpy in data set [1] was -17.6 kcal/mol. Besides, the Tm in data set [2] was 30.7 °C.

Turning to GATCTCAAGGGAGATC ((((((....)))))), the folding enthalpy in data set [1] is -28.6 kcal/mol. Further, in data set [2], the Tm stood at 50.8 °C.

GTAACCGGAAACGGCTAC (((.(((....))).))): in data set [1], the folding enthalpy was -25.9 kcal/mol. In addition, the Tm in data set [2] came to 42.9 °C.

GATAGCGGAAACGCTGTC ((.((((....)))).)): the folding enthalpy in data set [1] is -25 kcal/mol. Further, the Tm in data set [2] worked out at 52.2 °C.

In the case of GCCCAGCGAAAGCTCTGC ((..(((....)))..)), the folding enthalpy in data set [1] is -6.7 kcal/mol. For the same sequence, in data set [2], the Tm is 26.9 °C.

Consider GATCCGCATGCGGATC ((((((....)))))), for which the folding enthalpy in data set [1] was -30.3 kcal/mol. Also, the Tm in data set [2] stood at 69 °C.

Consider GTAGACGGAAACGTCTGC (.(((((....))))).), for which, in data set [1], the folding enthalpy is -24.6 kcal/mol. Moreover, the Tm in data set [2] turned out to be 55.1 °C.

Consider CGAACGGAAACGTGATCG ((((((....)))..))), for which, in data set [1], the folding enthalpy is -19.6 kcal/mol. The Tm in data set [2] was found to be 28.6 °C.

GCATACGAAAGTACATGC ((((((....)))..))): the folding enthalpy in data set [1] is -26.9 kcal/mol. The Tm in data set [2] turned out to be 38.9 °C.

For the sequence GATCATAAAGATGATC ((((((....)))))), in data set [1], the folding enthalpy was -24.4 kcal/mol. Also, the Tm in data set [2] is 40 °C.

Consider GCACGCGAAAGCGTTGC ((((((....))).))), for which, in data set [1], the folding enthalpy was -17.8 kcal/mol. Moreover, the Tm in data set [2] was 64.7 °C.

Turning to GCGTACCAACGC ((((....)))), the folding enthalpy in data set [1] was -21 kcal/mol. Further, in data set [2], the Tm was 53.6 °C.

Turning to GCGTGTTTACGC ((((....)))), in data set [1], the folding enthalpy is -30 kcal/mol. In data set [2], the Tm stood at 55 °C.

GATCAGCGGCCTGATC ((((((....)))))): in data set [1], the folding enthalpy is -36.9 kcal/mol. For the same sequence, the Tm in data set [2] was determined as 49.8 °C.

With GATCACTGTAGTGATC ((((((....)))))), the folding enthalpy in data set [1] was -39.7 kcal/mol. In addition, in data set [2], the Tm was 60.6 °C.

With CAACGGAAACGTTG (((((....))))), the folding enthalpy in data set [1] was -25.9 kcal/mol. The Tm in data set [2] was 52.6 °C.

On to GCGGATGGAAACATCTGC ((.((((....)))).)), for which the folding enthalpy in data set [1] was -47.5 kcal/mol. For the same sequence, the Tm in data set [2] was determined as 54.4 °C.

As for GACAGCGAAAGCTAGGTC ((((((....)))..))), in data set [1], the folding enthalpy is -18.4 kcal/mol. The Tm in data set [2] stood at 39.4 °C.

GTTATGGGAAACCACAAC (((.(((....))).))): the folding enthalpy in data set [1] was -14.9 kcal/mol. In addition, in data set [2], the Tm came to 29.2 °C.

Consider GTGGATGGAAACGTCCAC (((((.(....).))))), for which, in data set [1], the folding enthalpy is -47.6 kcal/mol. The Tm in data set [2] is 53 °C.

For GCGGTCCCCGC ((((...)))), the folding enthalpy in data set [1] is -18 kcal/mol. Further, the Tm in data set [2] stood at 67.5 °C.

As for GGGGCCGAAAGGCAACCC ((((((....)))..))), the folding enthalpy in data set [1] was -15 kcal/mol. Moreover, in data set [2], the Tm is 57.3 °C.

Turning to GTTGACGAAAGTCTTAAC ((((((....)))..))), the folding enthalpy in data set [1] was -10 kcal/mol. Also, the Tm in data set [2] was found to be 28.1 °C.

Regarding CGTCCGGAAACGGGGACG ((((((....)))..))), the folding enthalpy in data set [1] is -25 kcal/mol. Moreover, the Tm in data set [2] worked out at 48.3 °C.

GGCACACCGAAAGGTGCC (((..(((....)))))): in data set [1], the folding enthalpy is -14.3 kcal/mol. Further, the Tm in data set [2] is 52.8 °C.

For the sequence GCGTCCCACGC ((((...)))), the folding enthalpy in data set [1] was -25.9 kcal/mol. The Tm in data set [2] is 56.3 °C.

As for GATCCCAGCTGGGATC ((((((....)))))), the folding enthalpy in data set [1] was -46.9 kcal/mol. Moreover, the Tm in data set [2] was 62.3 °C.

Turning to GCGATTGGAAACAATCAC (.(((((....))))).), in data set [1], the folding enthalpy was -19.7 kcal/mol. In data set [2], the Tm worked out at 40 °C.

In the case of GAGCATGGAAACATGCTC (((((((....))))))), the folding enthalpy in data set [1] is -37.1 kcal/mol. The Tm in data set [2] turned out to be 67.5 °C.

Turning to CGCGGAACCGTCCGCG ((((((....)))))), the folding enthalpy in data set [1] is -31.9 kcal/mol. The Tm in data set [2] was determined as 68.4 °C.

In the case of GACTCCGAAAGGACGTC ((((((....))).))), the folding enthalpy in data set [1] was -30.8 kcal/mol. Moreover, the Tm in data set [2] was 49.9 °C.
